Assays:
[1] = Selectivity index, ratio of Ki for inhibition of recombinant human MAO-A to Ki for inhibition of recombinant human MAO-B using p-tyramine as substrate
[2] = Cytotoxicity against human HepG2 cells assessed as cell viability at 15 uM incubated for 2 hrs by MTT assay relative to control; type: cell-based; conditions: read-out: Activity
Method in brief: (§1)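 HepG2 human hepatoma cells; viability read by MTT assay, with 0.1% DMSO as vehicle control. Viability given as % of control, mean ± SEM (n = 3); p < 0.05 taken as significant.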

[3] = target: T1, Amine oxidase [flavin-containing] A (Homo sapiens, UniProt P21397); test: Reversible inhibition of human MAO-A assessed as residual enzyme activity at 4 fold IC50 incubated for 15 mins and measured 24 hrs post dialysis by dialysis method relative to control; conditions: 24.25 h, time 1455 min
T1 sequence (P21397 whole entry): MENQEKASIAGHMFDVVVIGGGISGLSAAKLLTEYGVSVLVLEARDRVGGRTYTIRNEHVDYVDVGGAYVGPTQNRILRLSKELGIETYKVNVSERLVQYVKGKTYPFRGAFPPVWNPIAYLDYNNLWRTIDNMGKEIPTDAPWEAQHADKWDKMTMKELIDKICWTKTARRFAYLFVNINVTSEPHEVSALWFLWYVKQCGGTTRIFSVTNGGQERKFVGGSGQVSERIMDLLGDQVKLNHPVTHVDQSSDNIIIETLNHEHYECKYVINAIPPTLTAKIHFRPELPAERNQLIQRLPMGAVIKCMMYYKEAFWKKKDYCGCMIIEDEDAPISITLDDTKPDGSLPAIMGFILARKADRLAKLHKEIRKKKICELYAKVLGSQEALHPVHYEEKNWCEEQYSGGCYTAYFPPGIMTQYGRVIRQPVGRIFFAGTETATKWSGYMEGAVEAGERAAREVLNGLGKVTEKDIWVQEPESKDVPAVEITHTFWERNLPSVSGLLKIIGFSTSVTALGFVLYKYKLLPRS
Method in brief: (§2)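 Dialysed (MWCO 12 000) at 4 °C for 24 h against 100 mM potassium phosphate pH 7.4, 5% sucrose, buffer changed twice. Dialysed and undialysed mixtures assayed together; residual activity from triplicates.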

[4] = target: T2, Amine oxidase [flavin-containing] B (Homo sapiens, UniProt P27338); test: Reversible inhibition of human MAO-B assessed as residual enzyme activity at 4 fold IC50 incubated for 15 mins and measured before dialysis relative to control; method in brief: as §2
T2 sequence (P27338 whole entry): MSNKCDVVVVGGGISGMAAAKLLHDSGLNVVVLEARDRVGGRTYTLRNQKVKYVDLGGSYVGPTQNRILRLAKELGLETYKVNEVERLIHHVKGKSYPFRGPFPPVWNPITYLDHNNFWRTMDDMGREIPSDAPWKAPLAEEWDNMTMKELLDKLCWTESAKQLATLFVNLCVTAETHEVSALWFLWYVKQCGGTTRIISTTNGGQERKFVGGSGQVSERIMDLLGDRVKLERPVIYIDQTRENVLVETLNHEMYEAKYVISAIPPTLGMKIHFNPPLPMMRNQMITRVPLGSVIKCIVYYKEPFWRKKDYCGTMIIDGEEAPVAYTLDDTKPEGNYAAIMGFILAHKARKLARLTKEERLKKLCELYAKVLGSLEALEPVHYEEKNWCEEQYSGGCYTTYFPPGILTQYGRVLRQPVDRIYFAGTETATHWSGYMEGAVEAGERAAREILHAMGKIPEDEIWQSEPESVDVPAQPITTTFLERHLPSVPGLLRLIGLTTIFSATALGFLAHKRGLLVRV

[5] = Ex vivo inhibition of MAOA in CD1 mouse brain homogenates assessed as 5-HT levels at 3 mg/kg, po administered via gavage for 7 days and measured 1 hr post last dose by ELISA kit method (reference value: 0.78 +/- 0.01 ug/g); type: functional; conditions: time 7 day
[6] = Ex vivo inhibition of MAOA in CD1 mouse brain homogenates assessed as 5-HT levels at 10 mg/kg, po administered via gavage for 7 days and measured 1 hr post last dose by ELISA kit method (reference value: 0.78 +/- 0.01 ug/g); type: functional; conditions: time 7 day
[7] = Cytotoxicity against human HepG2 cells assessed as cell viability at 7.5 uM incubated for 2 hrs by MTT assay relative to control; type: cell-based; conditions: read-out: Activity; method in brief: as §1
[8] = target: T2, Amine oxidase [flavin-containing] B; test: Reversible inhibition of human MAO-B assessed as residual enzyme activity at 4 fold IC50 incubated for 15 mins and measured 24 hrs post dialysis relative to control; conditions: 24.25 h, time 1455 min; method in brief: as §2
[9] = Ex vivo inhibition of MAOA in CD1 mouse brain homogenates assessed as MAOA level at 3 mg/kg, po administered via gavage for 7 days and measured 1 hr post last dose by monoamine oxidase assay (reference value: 0.39 +/- 0.04 nmol/min/mg); type: functional; conditions: time 7 day
[10] = Ex vivo inhibition of MAOA in CD1 mouse brain homogenates assessed as MAOA level at 1 mg/kg, po administered via gavage for 7 days and measured 1 hr post last dose by monoamine oxidase assay (reference value: 0.39 +/- 0.04 nmol/min/mg); type: functional; conditions: time 7 day
[11] = Ex vivo inhibition of MAOA in CD1 mouse brain homogenates assessed as MAOA level at 10 mg/kg, po administered via gavage for 7 days and measured 1 hr post last dose by monoamine oxidase assay (reference value: 0.39 +/- 0.04 nmol/min/mg); type: functional; conditions: time 7 day
[12] = Ex vivo inhibition of MAOA in CD1 mouse brain homogenates assessed as MAOA level at 30 mg/kg, po administered as single acute dose via gavage and measured after 1 hr by monoamine oxidase assay (reference value: 0.40 +/- 0.012 nmol/min/mg); type: functional
[13] = Cytotoxicity against human HepG2 cells assessed as cell viability at 30 uM incubated for 2 hrs by MTT assay relative to control; type: cell-based; conditions: read-out: Activity; method in brief: as §1
[14] = Ex vivo inhibition of MAOA in CD1 mouse brain homogenates assessed as inhibition of 5-HT deamination by measuring 5-HIAA metabolite levels by using at 10 mg/kg, po administered via gavage for 7 days and measured 1 hr post last dose by HPLC analysis (reference value: 0.33 +/- 0.02 ug/g); type: functional; conditions: time 7 day
[15] = target: T1, Amine oxidase [flavin-containing] A; test: Reversible inhibition of human MAO-A assessed as residual enzyme activity at 4 fold IC50 incubated for 15 mins and measured before dialysis by dialysis method relative to control; method in brief: as §2
[16] = Ex vivo inhibition of MAOA in CD1 mouse brain homogenates assessed as inhibition of 5-HT deamination by measuring 5-HIAA metabolite levels by using at 1 mg/kg, po administered via gavage for 7 days and measured 1 hr post last dose by HPLC analysis (reference value: 0.33 +/- 0.02 ug/g); type: functional; conditions: time 7 day
[17] = Ex vivo inhibition of MAOA in CD1 mouse brain homogenates assessed as inhibition of 5-HT deamination by measuring 5-HIAA metabolite levels by using at 3 mg/kg, po administered via gavage for 7 days and measured 1 hr post last dose by HPLC analysis (reference value: 0.33 +/- 0.02 ug/g); type: functional; conditions: time 7 day
[18] = Ex vivo inhibition of MAOA in CD1 mouse brain homogenates assessed as 5-HT levels at 1 mg/kg, po administered via gavage for 7 days and measured 1 hr post last dose by ELISA kit method (reference value: 0.78 +/- 0.01 ug/g); type: functional; conditions: time 7 day

| Ratio Ki [1] | Compound | viability at 2 h, 15 µM [2] | Activity [3] | Activity [4] | Activity [5] | Activity [6] | viability at 2 h, 7.5 µM [7] | Activity [8] | Activity [9] | Activity [10] | Activity [11] | Activity [12] | viability at 2 h, 30 µM [13] | Activity [14] | Activity [15] | Activity [16] | Activity [17] | Activity [18] |
| --- | --- | --- | --- | --- | --- | --- | --- | --- | --- | --- | --- | --- | --- | --- | --- | --- | --- | --- |
| 1.37 10^-5No_unit | COc1ccc(C2=NN(C(=O)Cn3c(=O)oc4ccc(C)cc43)C(c3cccc(OC)c3OC)C2)cc1 (centres undefined) | 99.6% | 92.55% | 74.19% | 0.85 µg/g | 0.99 µg/g | 101% | 94.16% | 0.34 nmol/min/mg | 0.39 nmol/min/mg | 0.27 nmol/min/mg | 0.23 nmol/min/mg | 84.9% | 0.29 µg/g | 22.16% | 0.32 µg/g | 0.3 µg/g | 0.8 µg/g |
|  | O=C(NCCN1CCOCC1)c1ccc(Cl)cc1 [MOCLOBEMIDE] | 88.5% | 93.77% | 88% | 0.79 µg/g | 0.82 µg/g | 90.8% | 89.55% | 0.41 nmol/min/mg | 0.41 nmol/min/mg | 0.4 nmol/min/mg |  | 86% | 0.3 µg/g | 36% | 0.33 µg/g | 0.32 µg/g | 0.78 µg/g |
